This is an account of results in ChEMBL document CHEMBL1687848, “In vitro effect of qnrA1, qnrB1, and qnrS1 genes on fluoroquinolone activity against isogenic Escherichia coli isolates with mutations in gyrA and parC” (2011).

Assay type in all cases: functional
The test system of experiment [1] is Escherichia coli. Kind of experiment: Antibacterial activity against qnrB gene expressing Escherichia coli ATCC 25922 harboring GyrA S83L mutant and pBK-QnrB1 by broth microdilution method.
Experiment [2] relates to Escherichia coli. Briefly: Antibacterial activity against Escherichia coli ATCC 25922 expressing qnrS gene and pBK-QnrS1 by broth microdilution method. A general note: Dilution methods test growth across graded concentrations, often in twofold steps.
Experiment [3] concerns Escherichia coli. Briefly: Antibacterial activity against Escherichia coli ATCC 25922 harboring GyrA S83L mutant and ParC S80R mutant by broth microdilution method.
The test system of experiment [4] is Escherichia coli. Briefly: Antibacterial activity against qnrA gene expressing Escherichia coli ATCC 25922 harboring ParC S80R mutant, ParC S80R mutant and pBK-QnrA1 by broth microdilution method.
Experiment [5] concerns Escherichia coli. Briefly: Antibacterial activity against Escherichia coli ATCC 25922 assessed as mutant prevention concentration.
Experiment [6] deals with Escherichia coli. Kind of experiment: Ratio of mutant prevention concentration to MIC for Escherichia coli ATCC 25922 harboring GyrA S83L mutant. The method in brief:
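MIC: broth microdilution per CLSI, in duplicate. The ratio is MPC over MIC. Strains are E. coli ATCC 25922 or its GyrA Ser83Leu gene-replacement mutant, with qnr genes on pBK-CMV introduced by electroporation.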

In experiment [7] the test system is Escherichia coli. Kind of experiment: Antibacterial activity against Escherichia coli ATCC 25922 expressing qnrB gene and pBK-QnrB1 assessed as earliest time required to resistant colonies visible one step below mutant prevention concentration.
Experiment [8] relates to Escherichia coli. Kind of experiment: Antibacterial activity against qnrB gene expressing Escherichia coli ATCC 25922 harboring GyrA S83L mutant and pBK-QnrB1 assessed as earliest time required to resistant colonies visible one step below mutant prevention concentration.
Experiment [9] concerns Escherichia coli. Briefly: Antibacterial activity against qnrS gene expressing Escherichia coli ATCC 25922 harboring GyrA S83L mutant and pBK-QnrS1 assessed as earliest time required to resistant colonies visible one step below mutant prevention concentration.
In experiment [10] the test system is Escherichia coli. Kind of experiment: Antibacterial activity against Escherichia coli ATCC 25922 expressing qnrB gene and pBK-QnrB1 assessed as resistant colonies recovered one step below mutant prevention concentration. A digest of the protocol:
(§1)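 Resistant colonies recovered from Mueller-Hinton plates one concentration step below the MPC for each fluoroquinolone were retested for MIC. Mutants taken from plated concentrations closest to the MPC had the QRDRs of gyrA and parC analysed.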

Experiment [11] deals with Escherichia coli. Briefly: Antibacterial activity against qnrS gene expressing Escherichia coli ATCC 25922 harboring GyrA S83L mutant and pBK-QnrS1 assessed as resistant colonies recovered one step below mutant prevention concentration. The method in brief: as §1

Values after ≈ are worked out from the molar mass of the structure shown.

A word on the MBC: it is the smallest concentration meeting the test's criterion for killing. Read a low MBC as more potent killing. One may read the MIC as the lowest concentration that inhibits growth of the organism.

With `CCn1cc(C(=O)O)c(=O)c2cc(F)c(N3CCNCC3)cc21` [NORFLOXACIN], the MBC amounted to 1 µg/mL (≈ 3.13 µM) against Escherichia coli [1], 1 µg/mL (≈ 3.13 µM) against Escherichia coli [2], 2 µg/mL (≈ 6.26 µM) in the experiment with Escherichia coli [3] and 64 µg/mL (≈ 200 µM) in the experiment on Escherichia coli [4]. The MIC against Escherichia coli [1] stood at 1 µg/mL (≈ 3.13 µM); against Escherichia coli [2], 0.5 µg/mL (≈ 1.57 µM); in the experiment on Escherichia coli [3] it was 2 µg/mL (≈ 6.26 µM); in the experiment with Escherichia coli [4], 8 µg/mL (≈ 25.1 µM); with Escherichia coli [10], 0.5 µg/mL (≈ 1.57 µM); with Escherichia coli [11], 2 µg/mL (≈ 6.26 µM). The Activity in the experiment on Escherichia coli [5] stood at 4 µg/mL. Also, in the experiment on Escherichia coli [6], the Ratio is listed as 32. For the same compound, the Time came out at 48 h in the experiment on Escherichia coli [7], 24 h in the experiment with Escherichia coli [8] and 24 h with Escherichia coli [9].
